Shown are actives, neighbours in structure and some others; about 2.6% of the full set was active somewhere.
SENP8 block-1 = inhibitors of human SENP8 protease | Q96LD8 | purified SENP8, Z-RLRGG-aminoluciferin cleavage, luminescence | inhibition, % at 10 µM | 330,000 tested, 1.2% active; in the data active = inhibition above about 50%
Platelet DG rel = platelet dense granule release activity | human platelet-rich plasma, SFLLRN dense granule ATP release, luminescence | inhibition, %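 (compounds screened at 7.5 µM in platelet-rich plasma)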 | 300,000 tested, 0.22% active | AID 1663;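 active = mean replicate score, as percent of positive control, at or above 50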
SENP8 block-2 = inhibitors of human SENP8 protease | Q96LD8 | recombinant SENP8, Nedd8 substrate fluorescence | inhibition, % at 20 µM | 360,000 tested, 0.64% active | AID 602440; in the data active = inhibition mostly above about 40%, no sharp cut-off; inactive = mostly below about 27%
SENP6 inh = inhibitors of human SENP6 protease; Q9GZR1; Recombinant SENP6 catalytic domain, aminoluciferin luminescence; inhibition, % at 10 µM; 330,000 tested, 1.8% active; AID 2599;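 active = inhibition above about 50% at the single tested dose, limit read from the data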;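 also: plate controls were DMSO wells with enzyme for no effect and DMSO wells lacking enzyme for full effect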
Target sequence (Q9GZR1 628-1112 limits assumed): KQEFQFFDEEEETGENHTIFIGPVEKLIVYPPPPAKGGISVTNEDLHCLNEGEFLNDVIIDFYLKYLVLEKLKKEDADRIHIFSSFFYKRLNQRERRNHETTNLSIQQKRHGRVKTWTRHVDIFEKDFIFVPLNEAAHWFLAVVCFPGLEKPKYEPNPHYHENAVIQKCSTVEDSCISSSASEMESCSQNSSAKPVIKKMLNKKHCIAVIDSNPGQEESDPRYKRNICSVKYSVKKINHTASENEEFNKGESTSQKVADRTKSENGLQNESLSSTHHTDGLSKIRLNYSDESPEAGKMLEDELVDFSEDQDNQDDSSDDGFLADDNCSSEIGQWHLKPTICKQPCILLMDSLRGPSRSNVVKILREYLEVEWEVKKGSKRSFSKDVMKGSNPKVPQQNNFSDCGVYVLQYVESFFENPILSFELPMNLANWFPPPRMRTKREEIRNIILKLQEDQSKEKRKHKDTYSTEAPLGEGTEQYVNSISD
SENP7 inh = SENP7 protease inhibition; AID 434973; recombinant SENP7, Z-RLRGG-aminoluciferin luminescence, 40 min; 330,000 tested, 1.5% active; inhibition, % at 5 µM;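 active = inhibition above about 50% at the single test dose, limit read from the data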;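 also: plate controls were DMSO with enzyme for no effect and no enzyme buffer wells for full effect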
SENP1 inh = SENP1 (human) catalytic domain inhibition | 360,000 tested, 0.21% active | inhibition, % at 10 µM | recombinant SENP1 catalytic domain, CyPet-SUMO1-YPet FRET cleavage | Q9P0U3;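 active = inhibition at least 30% at 10 µM, raw YFP signal under a set limit, fluorescence ratio 0.5 to 1.5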;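 also: 0% = enzyme with DMSO and 100% = no enzyme wells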
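System: Recombinant human SENP1 catalytic domain, His6-tagged | Incubation: Enzyme reaction for 50 min at room temperature, dark | Medium: Tris pH 8 with BME, BSA, NP40 and catalase | Also added: 25 nM SUMO1 FRET substrate | Compound: 10 µM single point, 0.5% DMSO | Measured by: FRET fluorescence in CFP and YFP emission channels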
SENP8 conf = human SENP8 inhibition, confirmed; Recombinant SENP8, Z-RLRGG-aminoluciferin luminescence, 60 min; 6,200 tested, 40% active; AID 488912; shares compounds with SENP7 inh; inhibition, % at 12.5 µM;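 active = mean inhibition across replicates above about 50%, limit read from the data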
SENP6 confirm = confirmation of human SENP6 protease inhibitors. shares compounds with SENP7 inh. recombinant SENP6, Z-RLRGG-aminoluciferin luminescence. inhibition, % at 12.5 µM. 6,200 tested, 58% active. AID 488915
SENP7 confirm = confirmation of human SENP7 protease inhibitors; shares compounds with SENP7 inh; recombinant SENP7, Z-RLRGG-aminoluciferin luminescence, 40 min; inhibition, % at 12.5 µM; 6,200 tested, 69% active; AID 488917
Casp3 SENP sel = inhibits human caspase-3 in SENP selectivity test; shares compounds with SENP7 inh; purified caspase-3, Z-DEVD-aminoluciferin luminescence, 60 min; inhibition, % at 12.5 µM; 6,200 tested, 60% active; AID 488918;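 active = mean inhibition above about 50%, limit read from the data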;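 also: plate controls were enzyme with DMSO for no effect and wells without caspase-3 for full effect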
Target sequence (P42574 28-227 limits assumed): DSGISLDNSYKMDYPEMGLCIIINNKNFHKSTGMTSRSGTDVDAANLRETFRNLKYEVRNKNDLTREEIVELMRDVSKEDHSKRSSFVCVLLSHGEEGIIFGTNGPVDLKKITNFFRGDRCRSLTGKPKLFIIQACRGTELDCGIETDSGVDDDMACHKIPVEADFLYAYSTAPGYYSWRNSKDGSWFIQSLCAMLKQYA
SENP luc ctr = interferes with luciferase luminescence in SENP counter-screen; shares compounds with SENP7 inh; Pre-incubated SENP8/Z-RLRGG-aminoluciferin, luciferase luminescence interference; inhibition, % at 12.5 µM; 6,200 tested, 39% active;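 active = mean inhibition above about 50% when retested at one dose, limit read from the data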;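 also: plate controls were DMSO wells with completed reaction for no effect and substrate without enzyme for full effect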
Active calls of the source: *; i = inactive; nt = not tested or not shown.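 The calls were made as follows, unless noted: active = mean inhibition above about 50% in the one-dose retest (limit read from the data); inactive = the rest.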

SMILES	SENP8 block-1	Platelet DG rel	SENP8 block-2	SENP6 inh	SENP7 inh	SENP1 inh	SENP8 conf	SENP6 confirm	SENP7 confirm	Casp3 SENP sel	SENP luc ctr
COc1cccc(C=O)c1OC(=O)N1CCOCC1	2.3	5.1	3.5	4.9	4.8	1.9	nt	nt	nt	nt	nt
COC1C(=O)CCC2(CO2)C1(O)C1(C)OC1CC=C(C)C (stereo not given)	nt	nt	14.3	nt	nt	-3.6	nt	nt	nt	nt	nt
CCOC(=O)C1(C)/C(=N/Nc2ccc(Cl)cc2)C(=O)C(=O)N1c1ccccc1 (stereo not given)	5.8	-3.5	19.3	-0.9	4.8	2.4	nt	nt	nt	nt	nt
Cc1ccsc1/C=N/N=C/c1sccc1C	95.3*	16.9	16.9	-5.1	98.2*	1.3	-11.7	98.4*	102.8*	86.5*	87.1*
N/C(=N\OC(=O)COc1ccccc1Cl)c1ccccn1	nt	nt	17.5	nt	nt	-2.4	nt	nt	nt	nt	nt
N#Cc1ccccc1OCC(=O)OCC(=O)N1CCN(C(=O)c2ccco2)CC1	4.6	0.5	8.5	-4.9	-2.7	2.6	nt	nt	nt	nt	nt
O=C(/C=C\Nc1ccc2c(c1)OCO2)c1cccs1	93.9*	30.5	-2.4	-14.2	-4.0	-24.1	-7.3	99.8*	103.7*	97.9*	34.9
Cc1ccc(-c2cnc3cc(C)nn3c2)cc1	46.6	-13.1	-5.3	58.0*	75.1*	1.3	50.7*	60.8*	82.8*	72.0*	25.3
COc1cc(OC)cc(C(=O)/C=C2\Sc3ccccc3N2C)c1	-14.2	1.9	-72.7	18.2	3.0	-43.2	nt	nt	nt	nt	nt
COc1ccc(NC(=O)CN2C(=O)NC(C)(Cc3ccc(OC)c(OC)c3)C2=O)cc1 (stereo not given)	nt	nt	17.9	nt	nt	1.9	nt	nt	nt	nt	nt
Cc1c(N/C=C/C(=O)C(F)(F)F)c(=O)n(-c2ccccc2)n1C	1.4	4.8	9.9	13.2	6.2	-0.9	nt	nt	nt	nt	nt
Cc1ccc(S(=O)(=O)N2C[C@H]3N(C(=O)OC(C)C)N(C(=O)OC(C)C)C[C@H](OC(=O)NCC4CCCCC4)[C@@]3(O)C2)cc1	nt	nt	-18.3	nt	nt	2.1	nt	nt	nt	nt	nt
NC(=S)n1[nH]c(-c2ccc([N+](=O)[O-])cc2)c(N=Nc2ccc(O)cc2)c1=O	18.8	-2.8	33.9	-7.0	6.8	11.7	nt	nt	nt	nt	nt
COC(=O)C[C@H]1CC[C@H](NC(=O)Nc2ccccc2F)[C@@H](CO)O1	nt	nt	25.9	nt	nt	2.9	nt	nt	nt	nt	nt
N#Cc1c(N2CCCC2)nc(N)c2c(N)nc(N3CCCC3)cc12	96.6*	-3.8	-414.3	96.6*	97.1*	-27.7	97.8*	98.0*	97.0*	96.6*	11.2
O=C(Nc1ccc(Cl)cc1Cl)c1ccc2c(c1)OCCO2	89.8*	nt	7.5	92.8*	92.4*	0.6	65.8*	84.5*	95.0*	88.1*	46.6
CC(=O)c1ccc(NC(=O)/C(Cl)=C/c2ccccc2)cc1	44.7	15.3	5.9	66.5*	85.1*	3.0	12.9	19.3	22.8	20.2	8.3
CCN(C(=S)Nc1cccnc1)c1cccc2ccccc12	51.4*	-5.5	-376.2	86.9*	54.0*	-2.2	-7.5	-3.6	-1.1	-1.4	-5.2
Brc1ccc(-c2nnc(-c3ccc4c(c3)OCO4)o2)o1	-9.1	2.8	-276.6	35.3	61.2*	0.7	7.0	8.3	19.6	38.9	15.3
COc1ccc2nc(NC(=O)c3ccc(F)cc3)sc2c1	25.1	3.2	-237.3	64.1*	90.5*	2.5	7.5	37.4	31.7	25.4	-0.7
Cc1c(C(=O)Nc2nc3ccccc3[nH]2)oc2ccccc12	37.6	7.6	-156.0	69.5*	56.5*	-11.4	-26.9	60.0*	89.3*	65.2*	6.6
CC(=O)/C(N=Nc1cccc(C(F)(F)F)c1)=C(\C)O	-12.3	-1.4	7.8	1.9	-3.1	-0.1	nt	nt	nt	nt	nt
CCCCCCCCCc1conc1C(=O)/C=C/c1oc2c(c1C)CCC(C)C2 (stereo not given)	nt	nt	9.2	nt	nt	-11.0	nt	nt	nt	nt	nt
CCOc1ccccc1NC1=C(Cl)C(=O)N(c2ccc(OC)cc2)C1=O	2.7	-1.3	33.1	-11.3	-1.7	2.7	nt	nt	nt	nt	nt
O=[N+]([O-])c1ccc2nc(-c3ccccc3)[nH]c2c1	78.9*	9.8	15.5	81.6*	84.7*	2.3	5.7	80.7*	95.1*	82.6*	82.3*
SMILES	SENP8 block-1	Platelet DG rel	SENP8 block-2	SENP6 inh	SENP7 inh	SENP1 inh	SENP8 conf	SENP6 confirm	SENP7 confirm	Casp3 SENP sel	SENP luc ctr
c1ccc2[nH]c(-c3ccnc4ccccc34)nc2c1	-10.7	-2.3	-387.7	-27.3	-7.0	-1.4	nt	nt	nt	nt	nt
CN(c1ccc(C(=O)NCc2ccccn2)cc1)S(=O)(=O)c1ccc(Cl)cc1	-4.6	-7.7	18.6	-9.5	6.6	-1.5	nt	nt	nt	nt	nt
CCCCC(=O)N(C)c1c(C)nc2ccc(C(=O)N3CCCCC3)cn12	nt	nt	-7.7	nt	nt	-1.1	nt	nt	nt	nt	nt
CC(C)(C)n1nnnc1C(CCc1ccccc1)N1CCN(C/C=C/c2ccccc2)CC1 (stereo not given)	nt	nt	9.2	nt	nt	-0.5	nt	nt	nt	nt	nt
CNC(=O)c1ccc(-c2sc3nc(N4CCOCC4)c4c(c3c2N)CCCC4)o1	4.6	2.5	-251.4	54.8*	34.9	-21.5	2.4	8.5	5.3	4.0	-0.7
Cc1ccccc1CC(=O)NCc1cccnc1	4.0	-9.2	0.8	16.8	5.4	-2.6	nt	nt	nt	nt	nt
CN(C)c1ccc(N/C=C/C(=O)c2ccc(F)cc2)cc1	94.1*	95.3*	35.5	98.4*	99.9*	66.7*	2.8	61.4*	25.9	71.2*	17.4
Cc1nc2sc3c(c2c(=O)o1)CCCC3	-2.3	5.8	6.2	-4.2	-7.3	1.1	nt	nt	nt	nt	nt
COc1c(O)ccc(/C=C(\C#N)c2nc3ccccc3[nH]2)c1[N+](=O)[O-]	13.7	-10.3	-22.0	54.1*	14.1	-34.2	27.3	27.8	58.8*	22.7	48.4
COc1ccc(N=Nc2c(C)[nH][nH]c2=O)cc1	35.5	3.5	30.9	69.4*	63.6*	7.7	50.0*	52.1*	83.5*	79.7*	52.9*
Cc1nc2ccc(NC(=O)c3ccccc3)cc2s1	3.9	-3.4	1.6	-10.9	1.4	-1.4	nt	nt	nt	nt	nt
Cc1cc(OCc2cccc(S(=O)(=O)N3CCOCC3)c2)ccc1Cl	-0.2	nt	4.2	-11.5	-12.0	-0.1	nt	nt	nt	nt	nt

Source: PubChem (several laboratories)
